This is a sample that favours compounds with a hit; in the whole collection about 4.7% have one here.
HTR2A ag: mouse HTR2A agonism via beta-arrestin recruitment. P35363. CHO-K1 mHTR2A beta-arrestin complementation, luminescence; percent of 30 µM serotonin response. activation, % at 7.6 µM. actives 0.66% (n = 360,000). AID 624169;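 active = activation above a run cutoff, the mean activation of all tested compounds plus 3 SD, cut at about 14% in these data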
MC4R antagonist: antagonists of human melanocortin 4 receptor (MC4R). inhibition, % at 6.5 µM. P32245. actives 0.48% (n = 360,000). MC4R-expressing cells, MTII-stimulated cAMP, LANCE TR-FRET;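 active = inhibition above its plate's cutoff, the mean of tested wells on that plate plus 3 SD, cut at about 29% in these data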
Target sequence (P32245 whole entry, looked up): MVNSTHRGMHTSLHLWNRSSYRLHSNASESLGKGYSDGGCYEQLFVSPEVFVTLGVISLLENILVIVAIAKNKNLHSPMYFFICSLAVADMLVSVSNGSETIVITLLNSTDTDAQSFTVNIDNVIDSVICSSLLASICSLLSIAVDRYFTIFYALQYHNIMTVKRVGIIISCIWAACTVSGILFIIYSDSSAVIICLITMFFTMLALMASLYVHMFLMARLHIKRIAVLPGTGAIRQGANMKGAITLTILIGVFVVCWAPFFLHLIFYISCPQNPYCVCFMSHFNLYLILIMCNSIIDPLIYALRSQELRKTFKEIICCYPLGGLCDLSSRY
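Assay system: U2OS cells stably expressing human melanocortin 4 receptor (MC4R) / Dosing: 6.5 µM / Timing: compound 30 min, challenge 1 h, detection 1 h / Measured by: Eu-cAMP/anti-cAMP TR-FRET, emission 671 nm / Replicates: singlicate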
FXN GAA850 act: increases GAA850 frataxin promoter reporter activity; AID 540364; actives 0.56% (n = 360,000); HEK293 lucGAA850 FXN promoter luciferase reporter, 24 h; percent of 10 µM SAHA response; activation, % at 6 µM;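 active = activation above the average of all compounds screened plus 3 SD, cutoff fixed separately per campaign, cut at about 7.5% in these data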
AHR activator: human AHR activation | activation, % at 5 µM | actives 2.5% (n = 320,000) | AHR-responsive luciferase reporter cells, luminescence | P35869 | AID 2796; in the data active = activation above about 47%
MC4R ag barr: activates human MC4R beta-arrestin recruitment | P32245 | actives 0.98% (n = 360,000) | activation, % at 8.9 µM | U2OS MC4R beta-arrestin complementation, luminescence; percent of melanotan II response, DMSO zero;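 active = activation above a per-plate cutoff, the mean activation of sample wells on that plate plus 3 SD, cut at about 8% in these data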
MC4R barr ag: human MC4R beta-arrestin agonism confirmation | shares compounds with MC4R ag barr | U2OS MC4R beta-arrestin recruitment, luminescence; scaled DMSO 0%, Melanotan II 100% | activation, % at 8.9 µM | actives 31% (n = 2,400);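 active = mean activation across replicates above the hit cutoff set in the earlier primary screen, cut at about 8% in these data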
MOR DOR agonist: OPRM1-OPRD1 heterodimer agonism counter-screen. shares compounds with MC4R ag barr. actives 5.8% (n = 2,400). U2OS PathHunter beta-arrestin, beta-gal luminescence; percent of deltorphin B response, DMSO zero. activation, % at 9.2 µM;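 active = mean activation across replicates exceeds the hit threshold derived in the earlier primary screen, cut at about 18% in these data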
Of the large screens only hits and unclear results are named; the others gave an inactive call (follow-up assays come after a bar, where shown).

CCOC(=O)c1c(Nc2ccccc2)sc(/C=C2\C=Nc3ccccc32)c1O	MC4R ag barr 15 | MC4R barr ag inactive | MOR DOR agonist inactive
COc1cccc(CNCCc2c[nH]c3ccccc23)c1OCc1ccc(F)cc1	none
N=c1oc2ccc(Br)cc2cc1C(=O)NCc1ccc(F)cc1	none
O=C1N/C(=N\N=C\c2cccs2)SC1Cc1ccc(Cl)cc1 (stereo not drawn)	MC4R ag barr 15 | MC4R barr ag inactive | MOR DOR agonist inactive
Cc1c(Cl)cccc1NC(=S)Nc1ccccn1	none
CC(=O)c1nn(-c2cccc(Br)c2)cc1C(=O)c1ccc(C)cc1	MC4R ag barr 35.0 | MC4R barr ag inactive | MOR DOR agonist inactive
CCCCCCCOC(=O)C[N+](C)(C)CCOC1CC2CCC1(C)C2(C)C (stereo not drawn)	MC4R ag barr 12 (no result: AHR activator) | MC4R barr ag 18 | MOR DOR agonist inactive
O=[N+]([O-])c1ccc(S(=O)(=O)Nc2ccc(-c3ccccc3)cc2)cc1	MC4R ag barr 15 (no result: AHR activator) | MC4R barr ag inactive | MOR DOR agonist inactive
CCc1ccc2c(c1)cc(CN(C(=S)Nc1ccccc1C)C1CC1)c1nnnn12	MC4R ag barr 12 | MC4R barr ag inactive | MOR DOR agonist inactive
Clc1ccc(-c2nnc(-c3ccc(Br)cc3)c(N3CCSCC3)n2)cc1	none
Cc1noc(C)c1C(=O)OCC(=O)/C=C1/N(C)c2ccccc2C1(C)C	none (no result: AHR activator)
O=C(CSc1nc2ccccc2s1)Nc1ccc2c(c1)oc1ccccc12	MC4R ag barr 17 | MC4R barr ag inactive | MOR DOR agonist inactive
COc1ccc(CSc2ccc(S(=O)(=O)N3CCCC3)cn2)cc1F	none (no result: AHR activator)
C=C(C)c1cccc(C(C)(C)NC(=O)N2CCN(C)CC2)c1	none
COc1ccc(NC(=O)C2c3ccccc3OCC(=O)N2C2CC2)cc1 (stereo not drawn)	none (no result: MC4R antagonist, FXN GAA850 act, AHR activator, MC4R ag barr)
CCN(CC)S(=O)(=O)c1ccc(C)c(NC(=O)COc2ccc(Cl)cc2Br)c1	MC4R ag barr 9.7 | MC4R barr ag 28.9 | MOR DOR agonist 39.9
COc1cc(NC(=O)c2ccc(Cl)cc2Cl)ccc1NC(=O)c1cccs1	MC4R ag barr 21 | MC4R barr ag inactive | MOR DOR agonist inactive
O=C1COc2ccc(S(=O)(=O)N3CCN(c4cccc(Cl)c4)CC3)cc2N1	MC4R ag barr 9.6 | MC4R barr ag inactive | MOR DOR agonist inactive
CCOC(=O)C1Nc2ccc(C(F)(F)F)cc2C2c3ccccc3CC12 (stereo not drawn)	none
CC(=O)c1ccc(-c2cnc3c(NC=O)cc(-c4ccc(C(=O)NC5CC5)cc4)cn23)cc1	MC4R ag barr 11 (no result: AHR activator) | MC4R barr ag inactive | MOR DOR agonist inactive
CCOC(=O)C1=C(c2ccccc2)NC(N)=NC1c1ccc(OCc2ccc(C(=O)OC)cc2)cc1 (stereo not drawn)	MC4R ag barr 14 | MC4R barr ag inactive | MOR DOR agonist inactive
N#Cc1cn(CCOc2ccc(F)cc2)c2ccccc12	none
NC(CCc1ccccc1)c1csc(Nc2ccccn2)n1 (stereo not drawn)	none (no result: AHR activator)
Cn1c(C(=O)N2CCCCCC2)cc2c(=O)n(C)c3ccccc3c21	none
Cc1sc(NC(=O)CSc2nnc(COc3ccccc3)n2C)c(C#N)c1C	none
CC(C)CCNc1ncnc2c1nnn2Cc1ccccc1Cl	MC4R ag barr 18 | MC4R barr ag inactive | MOR DOR agonist inactive
N#Cc1cn(-c2ccccc2)nc1-c1ccccc1	MC4R ag barr 12 | MC4R barr ag inactive | MOR DOR agonist inactive
O=[N+]([O-])c1ccc(N/N=C/c2ccccc2)c(F)c1	MC4R ag barr 12 | MC4R barr ag inactive | MOR DOR agonist inactive
CCCOC(=O)c1cccc(Nc2nc(-c3cccnc3)nc3ccccc23)c1	MC4R ag barr 26 | MC4R barr ag 17 | MOR DOR agonist inactive
O=C(CSCc1ccc(Cl)cc1Cl)Nc1ccc(O)cc1C(=O)O	none
Cc1ccc(NC(=O)Cn2c(O)c(N=NC(=O)c3cc4ccccc4cc3O)c3ccccc32)cc1	MC4R ag barr 12.3 | MC4R barr ag inactive | MOR DOR agonist 41.1
COc1cc(NC(=O)COc2ccccc2Cl)ccc1NC(=O)c1cccs1	none
COc1cc(-c2nnc3sc(-c4cccs4)nn23)cc(OC)c1OC	MC4R ag barr 15 | MC4R barr ag inactive | MOR DOR agonist inactive
Cc1cc(/C=N/n2cnnc2)c(C)n1-c1ccc(OCc2ccc(Cl)cc2Cl)cc1	MC4R ag barr 14 | MC4R barr ag inactive | MOR DOR agonist inactive
O=C(O)c1cc([N+](=O)[O-])ccc1NCc1ccccc1	none
CCN(C[C@H]1N[C@@](CC)(C(=O)OC)[C@H]2C(=O)N(C)C(=O)[C@@H]12)C(=O)Nc1ccc(C)cc1	none
COc1ccc(CCNC(=S)NC(=O)c2cccc(Cl)c2)cc1OC	none
CCN(CC)CCN(C(=O)CCS(=O)(=O)c1ccccc1)c1nc2c(C)cc(C)cc2s1	MC4R ag barr 12 | MC4R barr ag inactive | MOR DOR agonist inactive
COc1ccc(-c2cnc3c(NC(C)=O)cc(-c4ccc(S(C)(=O)=O)cc4)cn23)cc1OC	MC4R ag barr 10.8 (no result: AHR activator) | MC4R barr ag 9.8 | MOR DOR agonist inactive
COc1ccc(CCn2c(C)cc(C(=O)CSc3nnnn3-c3ccccc3)c2C)cc1OC	MC4R ag barr 17 | MC4R barr ag inactive | MOR DOR agonist inactive
COc1ccc2c(c1)[nH]c1c(N3CCSCC3)ncnc12	none
C#CCN1CCc2onc(-c3ccc(Br)cc3)c2C1=O	none (no result: MC4R antagonist, FXN GAA850 act, AHR activator, MC4R ag barr)
Cc1ccc(N(CC(=O)NC(C)c2ccccc2)S(=O)(=O)c2cccs2)cc1 (stereo not drawn)	MC4R ag barr 17.4 | MC4R barr ag inactive | MOR DOR agonist inactive
CCN1/C(=C/c2ccc3cc(C)ccc3[n+]2CC)Sc2cc(C)c(C)cc21	MC4R ag barr 29 (no result: AHR activator) | MC4R barr ag 79 | MOR DOR agonist inactive
CN(C)c1ccc(NC(=O)Cn2ncn3c(cc4ccccc43)c2=O)cc1	none
N#C/C(=C(/O)c1ccc(Cl)c([N+](=O)[O-])c1)c1nc2ccccc2[nH]1	none
O=C(NC(=S)Nc1ccc2oc(=O)ccc2c1)c1cccc(F)c1	none
N#Cc1cccc(C(=O)OCC(=O)c2ccc3c(c2)NC(=O)CO3)c1	none
CCN(CC)S(=O)(=O)c1ccc(Cl)c(NC(=O)COc2ccc(OC)cc2)c1	MC4R ag barr 30.6 | MC4R barr ag 17.0 | MOR DOR agonist 26.2
O=C1N/C(=N\N=C\c2cccs2)SC1Cc1cccc(Cl)c1 (stereo not drawn)	MC4R ag barr 12 | MC4R barr ag inactive | MOR DOR agonist inactive
COc1ccc(CN2C(=O)C(CC(=O)NCC3CCCCC3)CC(C(=O)N(C(C)C)C(C)C)=C2C)cc1 (stereo not drawn)	none (no result: AHR activator)
CCn1c(O)c(/C=C2\C=Nc3ccccc32)sc1=Nc1ccc(C)cc1	none

Bioassay records: PubChem, The Scripps Research Institute Molecular Screening Center
